Source: publication PMC3160560 (Investigational New Drugs, 2010)
pIC50: −log10 of the molar value. Like-named read-outs stand apart in the source and are kept apart here.

What was measured:
ret proto-oncogene (RET) = details: read-out: IC50 RET; panel of 32 kinases; cited from earlier work
aurora-A (AURKA) = details: read-out: IC50 aurora-A; cited from earlier work
[1] = pharmacokinetics in phase I cancer patients; assay type: in vivo, human
How it was run: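 In the phase I trial, the test compound was given IV on days 1, 8 and 15 every 28 days. Doses were 45–400 mg/m2 by 6-h infusion or 250–330 mg/m2 by 3-h infusion. Blood was sampled on days 1–4, 8, 15–18 and 22 of cycle 1. Clearance (L/hour/m2) came from non-compartmental analysis. Genotypes came from TaqMan assays on blood DNA and were compared by t-test/ANOVA.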

[2] = biological target: vascular endothelial growth factor receptor 3 (FLT4, VEGFR3); details: read-out: IC50 FLT4 (VEGFR3); panel of 32 kinases; cited from earlier work
[3] = biological target: fms-related tyrosine kinase 3 (FLT3); details: read-out: IC50 FLT3; panel of 32 kinases; cited from earlier work
[4] = system: ATP-binding cassette B1 (ABCB1/MDR1); details: in vitro; ref unpublished data (b4), 26; cited from earlier work
aurora-B (AURKB) = details: read-out: IC50 aurora-B; cited from earlier work
[5] = system: histone H3 phosphorylation; assay: histone H3 phosphorylation in skin biopsies by immunohistochemistry; assay type: in vivo, human
How it was run: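 Skin biopsies were taken at baseline and 10 min before the end of the first infusion of cycle 1. Phospho-histone H3 was stained by immunohistochemistry, giving the % change in positive cells. AURKB genotypes were compared by t-test/ANOVA.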

aurora-C (AURKC) = details: read-out: IC50 aurora-C; cited from earlier work
[6] = cited from earlier work
[7] = system: ATP-binding cassette G2 (ABCG2/BCRP); details: in vitro; ref unpublished data (b4), 26; cited from earlier work
[8] = toxicity in first treatment cycle; assay type: in vivo, human; details: for Neutropenia grade 3–4: No (No. patients) / Neutropenia grade 3–4: Yes (No. patients): cycle 1, RP2D
How it was run: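 Adverse events in cycle 1 were graded by NCI-CTC v3.0. Phase II patients received 330 mg/m2 on days 1, 8 and 15 (6-h) or 500 mg/m2 on days 1 and 15 (24-h) every 28 days. Genotypes were compared by two-sided chi-square.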

[9] = AURKA 91A > T AT, total 6 patients
[10] = AURKA 169G > A GA, total 11 patients
[11] = AURKA 169G > A GG, total 18 patients
[12] = AURKB 893G > A GA, total 8 patients
[13] = FLT3 738C > T CC, total 5 patients
[14] = FLT3 738C > T TT, total 10 patients
[15] = FLT4 1480A > G AG, total 7 patients
[16] = KDR 54G > A AA, total 5 patients
[17] = KDR 54G > A GA, total 16 patients
[18] = KDR 54G > A GG, total 9 patients
[19] = KDR 1192G > A GA, total 3 patients
[20] = KDR −92G > A AG, total 7 patients
[21] = KDR −92G > A GG, total 20 patients
[22] = KDR −604T > C TT, total 6 patients
[23] = RET 135G > A AA, total 3 patients (3 missing)
[24] = RET 135G > A GA, total 8 patients (3 missing)
[25] = RET 37412G > A GA, total 5 patients

SMILES: CO[C@@H](C(=O)N1Cc2n[nH]c(NC(=O)c3ccc(N4CCN(C)CC4)cc3)c2C1)c1ccccc1 [Danusertib]
substrate for efflux protein ABCB1 [4]: substrate
decrease in histone H3 phosphorylation ([5]; AURKB 893G > A homozygous wild type genotype (GG), SD 13.3%): 91%
dose linearity of pharmacokinetics ([6]; over the dose-range studied, phase I): linear pharmacokinetics
substrate for efflux protein ABCG2 [7]: substrate
Neutropenia grade 3–4: Yes (No. patients) [8, 9]: 4
Neutropenia grade 3–4: No (No. patients) ([8]; AURKA 91A > T TT, total 4 patients): 4
Neutropenia grade 3–4: No (No. patients) [8, 13]: 4
Neutropenia grade 3–4: Yes (No. patients) [8, 14]: 4
Neutropenia grade 3–4: Yes (No. patients) [8, 18]: 4
Neutropenia grade 3–4: No (No. patients) [8, 20]: 4
